According to ChEMBL document CHEMBL3865794, “Novel securinine derivatives as topoisomerase I based antitumor agents” (Eur J Med Chem, 2016):
Activity calls are given as the source filed them. No cut-off for these calls is given here.

Assays:
[1] = target: T1, DNA topoisomerase 1 (Homo sapiens) (UniProt P11387); test: Inhibition of DNA topoisomerase 1 (unknown origin) assessed as reduction in relaxation of supercoiled pBR322 plasmid DNA at 100 uM incubated for 30 mins by agarose gel electrophoresis relative to control
T1 sequence (whole entry): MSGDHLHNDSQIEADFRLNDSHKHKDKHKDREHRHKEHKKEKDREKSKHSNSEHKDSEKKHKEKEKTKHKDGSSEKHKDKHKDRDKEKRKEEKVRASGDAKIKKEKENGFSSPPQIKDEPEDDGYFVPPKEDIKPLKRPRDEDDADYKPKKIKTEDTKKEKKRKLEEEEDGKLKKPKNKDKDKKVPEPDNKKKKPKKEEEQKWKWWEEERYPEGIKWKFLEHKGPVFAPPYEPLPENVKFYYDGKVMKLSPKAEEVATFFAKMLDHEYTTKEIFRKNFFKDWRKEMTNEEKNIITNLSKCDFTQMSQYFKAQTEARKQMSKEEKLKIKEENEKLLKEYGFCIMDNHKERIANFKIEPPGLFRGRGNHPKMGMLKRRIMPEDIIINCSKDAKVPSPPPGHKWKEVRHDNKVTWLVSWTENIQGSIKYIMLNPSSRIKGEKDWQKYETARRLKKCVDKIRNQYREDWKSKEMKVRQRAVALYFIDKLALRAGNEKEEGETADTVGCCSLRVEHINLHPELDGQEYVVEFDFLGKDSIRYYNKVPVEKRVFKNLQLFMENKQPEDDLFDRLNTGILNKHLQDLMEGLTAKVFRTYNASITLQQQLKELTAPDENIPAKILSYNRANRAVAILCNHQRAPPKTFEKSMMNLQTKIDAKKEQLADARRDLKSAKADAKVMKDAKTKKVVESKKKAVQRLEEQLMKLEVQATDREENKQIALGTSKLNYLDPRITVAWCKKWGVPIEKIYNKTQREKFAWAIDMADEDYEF
Outline: (§1)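 Supercoiled pBR322 DNA incubated with Topo I in the presence or absence of compound for 30 min at 37 °C. Reaction stopped with dye solution of bromophenol blue, xylene cyanol and glycerol. Products run on 1% agarose in 1× TAE for 40 min, then EB-stained and UV-imaged. Inhibition rate derived from gel gray-scale analysis relative to control. Camptothecin served as positive control.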

[2] = Growth inhibition of human A549 cells after 72 hrs by MTT assay; format: functional, cell-based; conditions: Homo sapiens, A549, 72 h
Outline: (§2)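 Cells seeded at 5 × 10³ per well and incubated overnight in medium with 10% FBS. Medium then replaced with fresh medium containing compound at […] for 72 h. MTT (5 mg/mL stock, 20 µL per well) added for 4 h at 37 °C, formazan dissolved in DMSO, absorbance read at 570 nm. Each dose run in parallel triplicate. IC50 taken from mean absorbance versus concentration curves.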

[3] = Growth inhibition of human HeLa cells after 72 hrs by MTT assay; format: functional, cell-based; conditions: Homo sapiens, HeLa, 72 h; outline: as §2
[4] = Growth inhibition of human HepG2 cells after 72 hrs by MTT assay; format: functional, cell-based; conditions: Homo sapiens, HepG2, 72 h; outline: as §2
[5] = Growth inhibition of human SH-SY5Y cells after 72 hrs by MTT assay; format: functional, cell-based; conditions: Homo sapiens, SH-SY5Y, 72 h; outline: as §2
[6] = Antiproliferative activity against human SW480 cells after 48 hrs by MTT assay; format: functional, cell-based; conditions: SW480, 48 h
[7] = target: T1, DNA topoisomerase 1 (Homo sapiens); test: Inhibition of DNA topoisomerase 1 (unknown origin) assessed as reduction in relaxation of supercoiled pBR322 plasmid DNA incubated for 30 mins by agarose gel electrophoresis; outline: as §1
[8] = Growth inhibition of human L02 cells after 72 hrs by MTT assay; format: cell-based; conditions: L02, 72 h; outline: as §2
A549 = test: Selectivity index, ratio of IC50 for human L02 cells to IC50 for human A549 cells; format: functional
[9] = target: T1, DNA topoisomerase 1 (Homo sapiens); test: Inhibition of DNA topoisomerase 1 (unknown origin) assessed as reduction in topoisomerase 1-DNA complex formation preincubated for 20 mins followed by supercoiled pBR322 plasmid DNA addition measured after 3 mins by electrophoretic mobility shift assay
Bos taurus [10] = organism: Bos taurus; test: Inhibition of calf thymus DNA topoisomerase 1 assessed as DNA-insertion by measuring reduction in conversion of negatively supercoiled pBR322 plasmid DNA to relaxed DNA at 25 uM preincubated followed by substrate addition measured after 30 mins by ethidium bromide staining based agarose gel electrophoresis
Outline: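 Calf thymus Topo I (20 units) and negatively supercoiled pBR322 DNA with test compound or ethidium bromide in Topo I buffer (50 mM Tris-HCl pH 7.5, 10 mM MgCl2, 50 mM KCl, 0.1 mM EDTA, 0.5 mM DTT, BSA), 30 min at 37 °C. 1% agarose gel in 1× TAE, 40 min. Ethidium bromide stain 30 min, UV imaging.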

Bos taurus [11] = organism: Bos taurus; test: Inhibition of calf thymus DNA topoisomerase 1-mediated DNA cleavage assessed as drug-enzyme-DNA covalent ternary complex formation by measuring increase in linear band using negatively supercoiled pBR322 plasmid DNA as substrate at 25 to 50 uM after 30 mins by agarose gel electrophoresis
Outline: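 Calf thymus Topo I (30 units) and negatively supercoiled pBR322 in Topo I buffer (pH 7.5), 30 min at 37 °C. Test compounds at 25–200, camptothecin at […]. Trapped with 1% SDS, then proteinase K 0.8 mg/mL, 10 min at 50 °C. 1% agarose/TAE run 30 min at 60 V, ethidium bromide stain, second 30-min electrophoresis. Scored as supercoiled-to-nicked/linear conversion under UV.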

Compound | inhibition [1] [%] | IC50 [2] [µM] | IC50 [3] [µM] | IC50 [4] [µM] | IC50 [5] [µM] | IC50 [6] [µM] | inhibition [7] | IC50 [8] [µM] | Ratio IC50 (A549) | inhibition [9] | inhibition (Bos taurus [10]) | inhibition (Bos taurus [11])
O=C1O[C@@]23C[C@@H](C=CC2=C1C(O)c1cccc(Br)c1)N1CCCC[C@@H]13 (stereo partly specified) | 34.7 | 9.01 | 19.1 | 15.1 | 20.2 | – | – | – | – | – | – | –
O=C1O[C@@]23C[C@@H](C=CC2=C1C(O)c1cccc(Cl)c1)N1CCCC[C@@H]13 (stereo partly specified) | 35.3 | 11.1 | 15.6 | 17.8 | 27.8 | – | – | – | – | – | – | –
O=C1C=C2C=C[C@@H]3C[C@@]2(O1)[C@H]1CCCCN31 [SECURININE] | 23.9 | 23.6 | 50.2 | 36.9 | 78.9 | 25.9 | – | – | – | – | – | –
O=C1O[C@@]23C[C@@H](C=CC2=C1C(O)c1ccc(F)cc1)N1CCCC[C@@H]13 (stereo in doubt; 4a-2) | 49.8 | – | – | – | – | – | – | – | – | – | – | –
O=C1O[C@@]23C[C@@H](C=CC2=C1C(O)c1ccc([N+](=O)[O-])cc1)N1CCCC[C@@H]13 (stereo partly specified) | 56.7 | 2.21 | 8.26 | 4.13 | 8.5 | – | Dose-dependent effect | 16.7 | 6.26 - 7.56 | – | – | –
O=C1O[C@@]23C[C@@H](C=CC2=C1C(O)c1ccc(Br)cc1)N1CCCC[C@@H]13 (stereo in doubt; 4a-4) | 47.1 | – | – | – | – | – | – | – | – | – | – | –
O=C1O[C@@]23C[C@@H](C=CC2=C1C(O)c1cccc(F)c1)N1CCCC[C@@H]13 (stereo partly specified) | 34.9 | 8.01 | 16.8 | 16.1 | 27.1 | – | – | – | – | – | – | –
O=C1O[C@@]23C[C@@H](C=CC2=C1C(O)c1ccc(O)cc1)N1CCCC[C@@H]13 (stereo partly specified) | 31.8 | 6.99 | 18.9 | 17.1 | 23 | – | – | – | – | – | – | –
O=C1O[C@@]23C[C@@H](C=CC2=C1C(O)c1ccc(Cl)cc1)N1CCCC[C@@H]13 (stereo in doubt; 4a-3) | 48.9 | – | – | – | – | – | – | – | – | – | – | –
O=C1O[C@@]23C[C@@H](C=CC2=C1C(O)c1ccc([N+](=O)[O-])cc1[N+](=O)[O-])N1CCCC[C@@H]13 (stereo partly specified) | 43.1 | 11.5 | 7.11 | 5.98 | 8.71 | – | – | – | – | – | – | –
N#Cc1cccc(C(O)C2=C3C=C[C@@H]4C[C@@]3(OC2=O)[C@H]2CCCCN42)c1 (stereo partly specified) | 34.7 | 7.08 | 15.6 | 17.9 | 24.9 | – | – | – | – | – | – | –
O=C1O[C@@]23C[C@@H](C=CC2=C1C(O)c1ccc(F)cc1F)N1CCCC[C@@H]13 (stereo partly specified) | 37.4 | 5.18 | 14.9 | 13.6 | 22.1 | – | – | – | – | – | – | –
O=C1O[C@@]23C[C@@H](C=CC2=C1C(O)c1ccccc1[N+](=O)[O-])N1CCCC[C@@H]13 (stereo partly specified) | 40.6 | 3.91 | 8.11 | 6.78 | 8.69 | – | – | – | – | – | – | –
O=C1O[C@@]23C[C@@H](C=CC2=C1[C@@H](O)c1ccc([N+](=O)[O-])cc1)N1CCCC[C@@H]13 | – | 1.98 | 7.99 | 4.01 | 8.52 | – | – | – | – | Dose-dependent effect | – | –
O=C1O[C@@]23C[C@@H](C=CC2=C1C(O)c1ccc(C(F)(F)F)cc1)N1CCCC[C@@H]13 (stereo in doubt; 4a-6) [listing 1 of 2 here] | – | 2.91 | 8.99 | 2.42 | 8.57 | – | – | 18.2 | 6.26 - 7.56 | – | – | –
O=C1O[C@@]23C[C@@H](C=CC2=C1C(O)c1ccccc1Br)N1CCCC[C@@H]13 (stereo partly specified) | 39.2 | 7.11 | 12.7 | 12.6 | 23.1 | – | – | – | – | – | – | –
O=C1O[C@@]23C[C@@H](C=CC2=C1C(O)c1ccccc1F)N1CCCC[C@@H]13 (stereo partly specified) | 42.3 | 6.89 | 13 | 10.1 | 22 | – | – | – | – | – | – | –
N#Cc1ccc(C(O)C2=C3C=C[C@@H]4C[C@@]3(OC2=O)[C@H]2CCCCN42)cc1 (stereo in doubt; 4a-5) | 45.7 | – | – | – | – | – | – | – | – | – | – | –
CC[n+]1c(-c2ccccc2)c2cc(N)ccc2c2ccc(N)cc21 | – | – | – | – | – | – | – | – | – | – | Active | –
COc1ccc(C(O)C2=C3C=C[C@@H]4C[C@@]3(OC2=O)[C@H]2CCCCN42)cc1 (stereo partly specified) | 31.6 | 10 | 10 | 17.8 | 22.5 | – | – | – | – | – | – | –
O=C1O[C@@]23C[C@@H](C=CC2=C1[C@H](O)c1ccc([N+](=O)[O-])cc1)N1CCCC[C@@H]13 | – | 2.23 | 8 | 4.19 | 8.48 | – | – | – | – | Dose-dependent effect | – | –
CC[C@@]1(O)C(=O)OCc2c1cc1n(c2=O)Cc2cc3ccccc3nc2-1 [CAMPTOTHECIN] | – | 0.12 | 59.1 | 29.8 | > 100 | – | – | – | – | – | – | Active
CSc1ccc(C(O)C2=C3C=C[C@@H]4C[C@@]3(OC2=O)[C@H]2CCCCN42)cc1 (stereo partly specified) | 30.9 | 9.05 | 17.8 | 16.7 | 21 | – | – | – | – | – | – | –
O=C1O[C@@]23C[C@@H](C=CC2=C1C(O)c1ccccc1Cl)N1CCCC[C@@H]13 (stereo partly specified) | 42.4 | 7.01 | 10.4 | 9.16 | 19.9 | – | – | – | – | – | – | –
O=C1O[C@@]23C[C@@H](C=CC2=C1C(O)c1ccc(C(F)(F)F)cc1)N1CCCC[C@@H]13 (stereo in doubt; 4a-6) [listing 2 of 2 here] | 53.6 | – | – | – | – | – | – | – | – | – | – | –
N#Cc1ccccc1C(O)C1=C2C=C[C@@H]3C[C@@]2(OC1=O)[C@H]1CCCCN31 (stereo partly specified) | 38.4 | 7.01 | 14.9 | 11.1 | 21.9 | – | – | – | – | – | – | –
Cc1ccc(C(O)C2=C3C=C[C@@H]4C[C@@]3(OC2=O)[C@H]2CCCCN42)cc1 (stereo partly specified) | 27.1 | 8.81 | 9.07 | 7.09 | 15.1 | – | – | – | – | – | – | –
O=C1O[C@@]23C[C@@H](C=CC2=C1C(O)c1cccc([N+](=O)[O-])c1)N1CCCC[C@@H]13 (stereo partly specified) | 36.2 | 4.04 | 9.98 | 6.77 | 8.7 | – | – | – | – | – | – | –
O=C1O[C@@]23C[C@@H](C=CC2=C1C(O)c1ccccc1)N1CCCC[C@@H]13 (stereo partly specified) | 24 | 7.05 | 21.4 | 20.1 | 25.4 | – | – | – | – | – | – | –
